From ChEMBL document CHEMBL1145993, “Pyrazole derivatives as partial agonists for the nicotinic acid receptor” (J Med Chem, 2003)

Organism: Rattus norvegicus
Assay: Potency required for stimulation of [35S]GTP gamma-S binding to rat spleen was determined
Type: functional, organism-based

Row | EC50 [µM] | SMILES
1 | 6.97 | O=C(O)c1n[nH]c2c1CCC2
2 | 21.5 | O=C(O)c1cc[nH]n1
3 | 5.09 | CCCc1cc(C(=O)O)n[nH]1
4 | 21.8 | CC(C)c1cc(C(=O)O)n[nH]1
5 | 86.9 | O=C(O)c1cc(Cc2ccccc2)n[nH]1
6 | 64.6 | O=C(O)c1n[nH]c2c1CCCC2
7 | 2.26 | CCCCc1cc(C(=O)O)n[nH]1
8 | 0.74 | O=C(O)c1cccnc1 [NIACIN]

Organism: Rattus norvegicus
Assay: Relative intrinsic activity in stimulation of [35S]GTP gamma-S binding to rat spleen was determined
Type: functional
Procedure, shortened: (§1)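 Relative intrinsic activity is maximal stimulation of [35S]GTPγS binding (0.2 nM) as a percentage of the maximum given by nicotinic acid, which is set at 100%. Rat membranes (adipocyte for line 3, spleen for line 4) at 1 to 1.5 µg protein were incubated 90 min at 25 °C with 10 µM GDP and 100 mM NaCl, then filtered. Values are arithmetic mean ± SEM.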

Row | SMILES | RIA [%]
9 | O=C(O)c1n[nH]c2c1CCC2 | 55.9
10 | O=C(O)c1cc[nH]n1 | 85.3
11 | CCCc1cc(C(=O)O)n[nH]1 | 69.9
12 | CC(C)c1cc(C(=O)O)n[nH]1 | 67.7
13 | O=C(O)c1cc(Cc2ccccc2)n[nH]1 | 50.3
14 | O=C(O)c1n[nH]c2c1CCCC2 | 47.2
15 | CCCCc1cc(C(=O)O)n[nH]1 | 80.7
16 | O=C(O)c1cccnc1 [NIACIN] | 100

Organism: Rattus norvegicus
Assay: Relative intrinsic activity in stimulation of [35S]GTP gamma-S binding to rat adipocyte was determined
Type: functional
Procedure, shortened: as §1

Row | SMILES | RIA [%]
17 | O=C(O)c1n[nH]c2c1CCC2 | 51.7
18 | O=C(O)c1cc[nH]n1 | 78.5
19 | CCCc1cc(C(=O)O)n[nH]1 | 53.5
20 | CC(C)c1cc(C(=O)O)n[nH]1 | 49.2
21 | O=C(O)c1cc(Cc2ccccc2)n[nH]1 | 52.4
22 | O=C(O)c1cc(Cc2cccc(Cl)c2)n[nH]1 | 39.4
23 | CCCCc1cc(C(=O)O)n[nH]1 | 75.7
24 | O=C(O)c1cccnc1 [NIACIN] | 100

Organism: Rattus norvegicus
Assay: G protein activation was measured by stimulation of [35S]GTP gamma-S binding to rat adipocyte membranes
Type: functional

Row | EC50 [µM] | SMILES
25 | 6.44 | O=C(O)c1n[nH]c2c1CCC2
26 | 16 | O=C(O)c1cc[nH]n1
27 | 6.1 | CCCc1cc(C(=O)O)n[nH]1
28 | 13.7 | CC(C)c1cc(C(=O)O)n[nH]1
29 | 70.7 | O=C(O)c1cc(Cc2ccccc2)n[nH]1
30 | 85.1 | O=C(O)c1n[nH]c2c1CCCC2
31 | 46.6 | O=C(O)c1cc(Cc2cccc(Cl)c2)n[nH]1
32 | 4.12 | CCCCc1cc(C(=O)O)n[nH]1
33 | 1.7 | O=C(O)c1cccnc1 [NIACIN]
